Experimental data: publication PMC10998571 (Proceedings of the National Academy of Sciences of the …, 2024)
No end group written: not given here.

Tests used:
TNFR1 PLAD = test: PLAD FRET biosensor; format: cell-based; conditions: HEK293 cells, 24 h; FKC 50 µM, ZAF 100 µM or co-treatment; N = 4
In short: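 PLAD FRET biosensor made by transient Lipofectamine 3000 transfection of HEK293 cells with donor-only or donor/acceptor FRET pair DNAs. Cells moved to 96-well plates at 15,000 cells/well and treated with PBS (negative control), test compound and/or zafirlukast for 24 h before fluorescence intensity readout.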

TNFR1 [1] = target: T1, TNFR1 (Homo sapiens, UniProt P19438); conditions: 37 (ZAF); ref 55 (Pep4-19); cited from earlier work
T1 sequence (P19438 30-242) 1: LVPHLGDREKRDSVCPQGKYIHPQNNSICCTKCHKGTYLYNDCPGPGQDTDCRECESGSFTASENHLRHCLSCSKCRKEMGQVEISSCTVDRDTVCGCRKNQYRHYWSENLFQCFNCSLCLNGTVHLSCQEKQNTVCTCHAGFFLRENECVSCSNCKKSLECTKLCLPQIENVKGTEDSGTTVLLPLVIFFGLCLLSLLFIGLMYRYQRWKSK
T1 sequence (P19438 30-242) 2: T1 sequence (P19438 30-242) 1

HEK293 cells = test: MTT assay; format: cell-based, human; conditions: FKC 5-50 µM, 24 h, absorbance at 560 nm, N = 4
TNFR1 [2] = target: T1, TNFR1; test: TNFR1 FRET biosensor; format: cell-based
In short: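 HEK293 cells transiently transfected (Lipofectamine 3000) with TNFR1ΔCD–GFP donor alone or with TNFR1ΔCD–RFP acceptor; donor-only served as the no-FRET control. Cells plated at 15,000 cells/well in 96-well plates and treated with PBS or test compound (5 to 50 µM) for 24 h. FRET read from fluorescence intensity; EC50 derived from the dose–response of FRET change.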

[3] = test system: IL-1β induced NF-κB activation in HEK293 cells; test: IL-1β induced NF-κB activation; format: cell-based, human; conditions: IL-1β 50 ng/mL, 18 h, N = 4
In short: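 HEK293 cells co-transfected with an NF-κB-response-element Firefly luciferase reporter (1 μg) and a Renilla reporter (0.1 μg) using Lipofectamine 3000. After 24 h, 15,000 cells/well were incubated with PBS or test compound (5 to 50 µM), with or without IL-1β, for 18 h at 37 °C. Dual-Glo Firefly, then Stop & Glo Renilla, 15 min RT each. Firefly normalised to Renilla and to ligand-treated cells.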

[4] = i.p. injection, mice; rhodamine fluorescence of tissue sections
IL-23 receptor = conditions: without affecting ligand binding; cited from earlier work
NF-κB activation = conditions: cited from earlier work
TNFR1/TNF = test: Co-IP of TNFR1 and TNF; format: binding; conditions: co-IP with His-tagged TNF beads, overnight 4 °C; FKC 50 µM or etanercept
In short: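 Ni-NTA agarose beads loaded with His-tagged human TNF for 4 h at 4 °C and washed with PBS. […] Samples were analysed by Western blotting, with equal bead-bound TNF and input TNFR1 as pull-down controls.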

## COc1cc(C(=O)NS(=O)(=O)c2ccccc2C)ccc1Cc1cn(C)c2ccc(NC(=O)OC3CCCC3)cc12 [ZAF, zafirlukast]
TNFR1 PLAD
  FRET change of the PLAD biosensor: reduced FRET in the PLAD biosensor
TNFR1 [1]
  extent of inhibition of TNFR1 signaling: only exhibited partial inhibition

## FKCRRWQWRMKK-NH2 [FKC]
HEK293 cells
  toxicity in HEK293 cells: does not have any toxic effect in HEK293 cells
TNFR1 [2]
  EC50: 25 µM

## IL-1β: cytokine that binds IL-1 receptor to stimulate NF-κB activation (MedChemExpress, Cat# HY-P7028)
[3]
  NF-κB activation relative to basal level (IL-1β): 10 fold

## Rho-FKCRRWQWRMKK-NH2 [rhodamine-conjugated FKC]
[4]
  localization in liver, kidney, and lung: localization of FKC in all tissues

## TEEEQQLY [compound 2305]
IL-23 receptor
  inhibition of IL-23 signaling: noncompetitively inhibit IL-23 signaling

## VQRWLIVWRIRK-NH2 [IDR]
NF-κB activation
  inhibition of NF-κB activation (earlier reports): inhibit NF-κB activation

## etanercept
TNFR1/TNF
  effect on receptor–ligand interaction: disrupting receptor–ligand interaction
